Experimental data reported in ChEMBL document CHEMBL2150881, “JD-5006 and JD-5037: peripherally restricted (PR) cannabinoid-1 receptor blockers related to SLV-319 (Ibipinabant) as metabolic disorder therapeutics devoid of CNS liabilities” (Bioorg Med Chem Lett, 2012).

Columns and labels:
Cannabinoid receptor 1 [1] = molecular target: T1, Cannabinoid receptor 1 (Homo sapiens, UniProt P21554); assay: Displacement of 3[H]ligand from recombinant human CB1 receptor
Summary of the method: (§1)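 Radioligand displacement from human recombinant CB1 and CB2 protein by a [³H] ligand. Initial screen at two concentrations in duplicate, with values >100 nM estimated. Percent inhibition read at 100 nM. IC₅₀ taken from four-point concentration curves run in duplicate.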

Cannabinoid receptor 2 = Cannabinoid receptor 2 (Homo sapiens, UniProt P34972); assay: Displacement of 3[H]ligand from recombinant human CB2 receptor; summary of the method: as §1
Chain of Cannabinoid receptor 2 (P34972 whole entry): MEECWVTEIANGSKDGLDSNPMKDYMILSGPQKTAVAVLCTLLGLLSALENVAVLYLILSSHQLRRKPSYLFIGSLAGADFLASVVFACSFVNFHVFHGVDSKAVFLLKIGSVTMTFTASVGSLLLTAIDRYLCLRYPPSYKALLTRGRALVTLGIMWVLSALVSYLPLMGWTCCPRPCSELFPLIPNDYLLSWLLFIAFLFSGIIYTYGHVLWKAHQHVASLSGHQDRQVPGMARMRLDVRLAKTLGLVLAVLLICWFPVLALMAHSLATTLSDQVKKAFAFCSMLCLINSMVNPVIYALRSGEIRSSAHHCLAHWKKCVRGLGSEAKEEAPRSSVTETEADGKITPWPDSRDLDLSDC

[2] = Apparent permeability from basolateral to apical side in MDR expressing MDCK cells by LC-MS-MS analysis; format: ADME, cell-based, Canis lupus familiaris; conditions: dog, MDCK-MDR1
Summary of the method: (§2)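 Permeability measured across MDR-MDCK kidney cell monolayers, giving apparent permeability (Papp) in the apical-to-basolateral and basolateral-to-apical directions.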

[3] = Apparent permeability from apical to basolateral side in MDR expressing MDCK cells by LC-MS-MS analysis; format: ADME, cell-based, Canis lupus familiaris; conditions: dog, MDCK-MDR1; summary of the method: as §2
Cannabinoid receptor 1 [4] = molecular target: T1, Cannabinoid receptor 1; assay: Displacement of 3[H]ligand from recombinant human CB1 receptor at 100 nM; summary of the method: as §1
[5] = molecular target: Cannabinoid receptor 1 (Mus musculus) (UniProt P47746); conditions: Cerebellum, 30 mg/kg
Chain of Cannabinoid receptor 1 (Mus musculus) (P47746 whole entry): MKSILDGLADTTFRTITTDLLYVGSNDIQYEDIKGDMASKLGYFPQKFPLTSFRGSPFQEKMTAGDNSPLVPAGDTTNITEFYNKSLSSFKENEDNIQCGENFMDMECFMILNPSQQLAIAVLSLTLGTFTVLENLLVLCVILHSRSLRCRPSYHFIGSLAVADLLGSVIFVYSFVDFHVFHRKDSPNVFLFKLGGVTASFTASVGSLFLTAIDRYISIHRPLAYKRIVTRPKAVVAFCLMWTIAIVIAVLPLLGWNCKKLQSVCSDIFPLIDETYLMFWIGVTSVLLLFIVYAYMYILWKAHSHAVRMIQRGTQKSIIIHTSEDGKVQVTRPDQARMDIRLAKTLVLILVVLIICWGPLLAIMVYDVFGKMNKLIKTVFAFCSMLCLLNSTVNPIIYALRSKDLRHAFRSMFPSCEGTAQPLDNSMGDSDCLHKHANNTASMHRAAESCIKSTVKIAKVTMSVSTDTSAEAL

T1 sequence (P21554 whole entry): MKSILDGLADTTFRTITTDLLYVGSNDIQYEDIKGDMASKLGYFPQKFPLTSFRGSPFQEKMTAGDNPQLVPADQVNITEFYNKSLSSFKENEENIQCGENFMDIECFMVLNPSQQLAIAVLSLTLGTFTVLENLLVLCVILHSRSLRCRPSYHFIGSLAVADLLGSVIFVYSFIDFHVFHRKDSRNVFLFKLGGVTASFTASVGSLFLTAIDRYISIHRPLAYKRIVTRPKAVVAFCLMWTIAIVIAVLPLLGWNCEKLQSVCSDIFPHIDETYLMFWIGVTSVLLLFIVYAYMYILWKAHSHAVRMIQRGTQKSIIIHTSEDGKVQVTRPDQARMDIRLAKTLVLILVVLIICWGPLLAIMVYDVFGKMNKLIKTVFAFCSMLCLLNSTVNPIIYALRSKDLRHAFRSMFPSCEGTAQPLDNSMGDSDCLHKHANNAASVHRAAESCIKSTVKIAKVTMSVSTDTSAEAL

| SMILES | IC50 (Cannabinoid receptor 1 [1]) | IC50 (Cannabinoid receptor 2) | also measured |
| --- | --- | --- | --- |
| CCOC(=O)Nc1ccc(S(=O)(=O)NC(=NC)N2CC(c3ccccc3)C(c3ccc(Cl)cc3)=N2)cc1 (racemic) | 300 nM | – | – |
| NC(=O)[C@H](CO)N=C(NS(=O)(=O)c1ccc(Cl)cc1)N1CC(c2ccccc2)C(c2ccc(Cl)cc2)=N1 (stereo partly specified) | 13 nM | > 5000 nM | – |
| NC(=O)CN=C(NS(=O)(=O)c1ccc(O)cc1)N1CC(c2ccccc2)C(c2ccc(Cl)cc2)=N1 (stereo unspecified) | > 100 nM | 5000 nM | – |
| CN=C(NS(=O)(=O)c1ccc(OCC(N)=O)cc1)N1CC(c2ccccc2)C(c2ccc(Cl)cc2)=N1 (racemic) | > 5000 nM | – | – |
| COc1ccc(S(=O)(=O)/N=C(\N[C@@H](C)C(=O)N[C@@H](CO)C(N)=O)N2CC(c3ccccc3)C(c3ccc(Cl)cc3)=N2)cc1 (stereo partly specified) | > 100 nM | > 5000 nM | – |
| CC(C)[C@H](N/C(=N\S(=O)(=O)c1ccc(Cl)cc1)N1CC(c2ccccc2)C(c2ccc(Cl)cc2)=N1)C(=O)NCC(N)=O (stereo partly specified) | > 100 nM | > 1000 nM | – |
| C[C@H](O)[C@@H](N=C(NS(=O)(=O)c1ccc(Cl)cc1)N1CC(c2ccccc2)C(c2ccc(Cl)cc2)=N1)C(N)=O (stereo partly specified) | > 100 nM | > 5000 nM | – |
| O=C(O)CN=C(NS(=O)(=O)c1ccc(Cl)cc1)N1CC(c2ccccc2)C(c2ccc(Cl)cc2)=N1 (stereo unspecified) | > 1000 nM | – | – |
| CN/C(=N\S(=O)(=O)c1ccc(NC(C)=O)cc1)N1CC(c2ccccc2)C(c2ccc(Cl)cc2)=N1 (racemic) | > 1000 nM | – | – |
| CN=C(NS(=O)(=O)c1ccc(C(=O)NO)cc1)N1CC(c2ccccc2)C(c2ccc(Cl)cc2)=N1 (racemic) | > 5000 nM | – | – |
| COC(=O)[C@H](C)N/C(=N\S(=O)(=O)c1ccc(Cl)cc1)N1CC(c2ccccc2)C(c2ccc(Cl)cc2)=N1 (stereo partly specified) | – | – | inhibition (Cannabinoid receptor 1 [4]): 96% |
| NC(=O)CN/C(=N\S(=O)(=O)c1ccc(Cl)cc1)N1CC(c2ccccc2)C(c2ccc(Cl)cc2)=N1 (single isomer, unassigned; enantiomer 1) | – | – | Occ [5]: 0% |
| O=C(O)[C@@H](O)CCN=C(NS(=O)(=O)c1ccc(Cl)cc1)N1CC(c2ccccc2)C(c2ccc(Cl)cc2)=N1 (stereo partly specified) | > 1000 nM | – | – |
| CN/C(=N\S(=O)(=O)c1ccc(C(=O)O)cc1)N1CC(c2ccccc2)C(c2ccc(Cl)cc2)=N1 (racemic) | > 5000 nM | – | – |
| CN=C(NS(=O)(=O)c1ccc(OCC(=O)O)cc1)N1CC(c2ccccc2)C(c2ccc(Cl)cc2)=N1 (racemic) | > 5000 nM | – | – |
| COc1ccc(S(=O)(=O)NC(=N[C@H](C(=O)NCC(N)=O)C(C)C)N2CC(c3ccccc3)C(c3ccc(Cl)cc3)=N2)cc1 (stereo partly specified) | > 100 nM | > 5000 nM | – |
| NC(=O)[C@H](Cc1ccccc1)N/C(=N\S(=O)(=O)c1ccc(Cl)cc1)N1CC(c2ccccc2)C(c2ccc(Cl)cc2)=N1 (stereo partly specified) | – | – | inhibition (Cannabinoid receptor 1 [4]): 61% |
| COC(=O)CN/C(=N\S(=O)(=O)c1ccc(Cl)cc1)N1CC(c2ccccc2)C(c2ccc(Cl)cc2)=N1 (stereo unspecified) | – | – | inhibition (Cannabinoid receptor 1 [4]): 88% |
| CN/C(=N\S(=O)(=O)c1ccc(C(N)=O)cc1)N1CC(c2ccccc2)C(c2ccc(Cl)cc2)=N1 (racemic) | > 5000 nM | – | – |
| C[C@H](N=C(NS(=O)(=O)c1ccc(Cl)cc1)N1CC(c2ccccc2)C(c2ccc(Cl)cc2)=N1)C(=O)O (stereo partly specified) | > 1000 nM | – | – |
| C[C@H](N/C(=N\S(=O)(=O)c1ccc(O)cc1)N1CC(c2ccccc2)C(c2ccc(Cl)cc2)=N1)C(N)=O (stereo partly specified) | > 500 nM | > 5000 nM | – |
| NC(=O)CN=C(NS(=O)(=O)c1ccc(Cl)cc1)N1CC(c2ccccc2)C(c2ccc(Cl)cc2)=N1 (single isomer, unassigned; enantiomer 2) | > 1000 nM | > 1000 nM | – |
| C[C@H](N=C(NS(=O)(=O)c1ccc(Cl)cc1)N1CC(c2ccccc2)C(c2ccc(Cl)cc2)=N1)C(=O)N[C@@H](CO)C(N)=O (stereo partly specified) | 8 nM | > 5000 nM | – |
| NC(=O)C[C@H](N=C(NS(=O)(=O)c1ccc(Cl)cc1)N1CC(c2ccccc2)C(c2ccc(Cl)cc2)=N1)C(N)=O (stereo partly specified) | > 100 nM | > 5000 nM | – |
| CCOC(=O)[C@@H](O)CCN/C(=N\S(=O)(=O)c1ccc(Cl)cc1)N1CC(c2ccccc2)C(c2ccc(Cl)cc2)=N1 (stereo partly specified) | – | – | inhibition (Cannabinoid receptor 1 [4]): 53% |
| CCOC(=O)c1ccc(S(=O)(=O)NC(=NC)N2CC(c3ccccc3)C(c3ccc(Cl)cc3)=N2)cc1 (racemic) | 100 nM | – | – |
| NC(=O)[C@H](Cc1ccccc1)N=C(NS(=O)(=O)c1ccc(Cl)cc1)N1CC(c2ccccc2)C(c2ccc(Cl)cc2)=N1 (stereo partly specified) | – | > 5000 nM | – |

Now from value to compound, other results behind:

| IC50 (Cannabinoid receptor 1 [1]) | IC50 (Cannabinoid receptor 2) | SMILES | also measured |
| --- | --- | --- | --- |
| 8.5 nM | > 1000 nM | CC(C)(N/C(=N\S(=O)(=O)c1ccc(Cl)cc1)N1CC(c2ccccc2)C(c2ccc(Cl)cc2)=N1)C(N)=O (racemic) | – |
| 100 nM | > 5000 nM | COc1ccc(S(=O)(=O)NC(=NCC(N)=O)N2CC(c3ccccc3)C(c3ccc(Cl)cc3)=N2)cc1 (stereo unspecified) | – |
| 100 nM | > 5000 nM | CC(C)[C@H](N/C(=N\S(=O)(=O)c1ccc(Cl)cc1)N1CC(c2ccccc2)C(c2ccc(Cl)cc2)=N1)C(=O)N[C@@H](C)C(N)=O (stereo partly specified) | – |
| 70 nM | > 5000 nM | COc1ccc(S(=O)(=O)NC(=N[C@@H](C)C(N)=O)N2CC(c3ccccc3)C(c3ccc(Cl)cc3)=N2)cc1 (stereo partly specified) | – |
| 66 nM | > 5000 nM | NC(=O)[C@@H](O)CCN/C(=N\S(=O)(=O)c1ccc(Cl)cc1)N1CC(c2ccccc2)C(c2ccc(Cl)cc2)=N1 (stereo partly specified) | – |
| 4 nM | > 1000 nM | COc1cccc(S(=O)(=O)/N=C(\N[C@H](C(N)=O)C(C)C)N2CC(c3ccccc3)C(c3ccc(Cl)cc3)=N2)c1 (stereo partly specified) | – |
| 8.3 nM | > 1000 nM | NC(=O)[C@@H](N/C(=N\S(=O)(=O)c1ccc(Cl)cc1)N1CC(c2ccccc2)C(c2ccc(Cl)cc2)=N1)C1CCC1 (stereo partly specified) | – |
| 2 nM | > 5000 nM | CC(C)(C)[C@H](N/C(=N\S(=O)(=O)c1ccc(Cl)cc1)N1CC(c2ccccc2)C(c2ccc(Cl)cc2)=N1)C(N)=O (stereo partly specified) | Papp B→A [2]: < 0.1 ×10⁻⁶ cm/s; Papp A→B [3]: 0.7 ×10⁻⁶ cm/s |
| > 1000 nM | – | CC(C)[C@H](N/C(=N\S(=O)(=O)c1ccc(Cl)cc1)N1C[C@@H](c2ccccc2)C(c2ccc(Cl)cc2)=N1)C(N)=O | – |
| 26 nM | > 1000 nM | CC(CN/C(=N\S(=O)(=O)c1ccc(Cl)cc1)N1CC(c2ccccc2)C(c2ccc(Cl)cc2)=N1)C(N)=O (racemic) | – |
| 10 nM | > 1000 nM | C[C@H](N/C(=N\S(=O)(=O)c1ccc(Cl)cc1)N1CC(c2ccccc2)C(c2ccc(Cl)cc2)=N1)C(=O)NCC(N)=O (stereo partly specified) | – |
| 7 nM | > 1000 nM | C[C@@H](O)[C@H](N/C(=N\S(=O)(=O)c1ccc(Cl)cc1)N1CC(c2ccccc2)C(c2ccc(Cl)cc2)=N1)C(=O)N[C@@H](CO)C(N)=O (stereo partly specified) | – |
| 27 nM | > 5000 nM | C[C@H](NC(=O)[C@H](C)N/C(=N\S(=O)(=O)c1ccc(Cl)cc1)N1CC(c2ccccc2)C(c2ccc(Cl)cc2)=N1)C(N)=O (stereo partly specified) | Papp A→B [3]: 0.3 ×10⁻⁶ cm/s |
| 100 nM | – | CN=C(NS(=O)(=O)c1ccc(OC)cc1)N1CC(c2ccccc2)C(c2ccc(Cl)cc2)=N1 (racemic) | – |
